Reference: ChEMBL document CHEMBL1121700, “Antiinflammatory 5,6-dihydro-11-oxodibenz[b,e]azepine-3-acetic acids” (1981)

Tests used:
Format in all cases: functional
[1] = system: Rattus norvegicus; test: Antiinflammatory activity relative to phenyl butazone as 1 in rat carrageenan paw edema assay
Method in brief: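 Female rats, 80–90 g, six per dose group, at least four dose levels. Test agent given orally 1 h before carrageenan injection into one hind paw, in vehicle of 0.9% NaCl, 0.5% Na carboxymethylcellulose, 0.4% polysorbate 80, 0.9% benzyl alcohol, 97.3% water. Rats killed 4 h after dosing and both hind paws weighed. Potency relative to phenylbutazone from dose-response of % weight increase of treated over untreated paw, by analysis of variance.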

[2] = species on record: Mus musculus; test: Analgesic activity relative to aspirin as 1 in 8 mice phenylquinone writhing assay
Method in brief: (§1)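 Male mice, 18–20 g, dosed orally with test agent in aqueous vehicle (0.9% NaCl, 0.5% Na carboxymethylcellulose, 0.4% polysorbate 80, 0.9% benzyl alcohol, 97.3% water) 20 min before intraperitoneal phenylquinone. Writhing observed over the following 10 min. Potency relative to aspirin taken from dose-response plots by analysis of variance.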

[3] = species on record: Mus musculus; test: Analgesic activity relative to aspirin as 1 in 16 mice phenylquinone writhing assay; method in brief: as §1
[4] = species on record: Mus musculus; test: Analgesic activity relative to aspirin as 1 in 32 mice phenylquinone writhing assay; method in brief: as §1
[5] = species on record: Mus musculus; test: Analgesic activity relative to aspirin as 1 in 24 mice phenylquinone writhing assay; method in brief: as §1

CC(=O)N1Cc2ccccc2C(=O)c2ccc(CC(=O)O)cc21
Relative activity [1]: <0.3 | Relative activity [2]: <0.2

O=C(O)Cc1ccc2c(c1)NCc1ccccc1C2=O
Relative activity [1]: 29 | Relative activity [2]: <0.7

COc1ccc2c(c1)CN(C)c1cc(CC(=O)O)ccc1C2=O
Relative activity [3]: <0.5 | Relative activity [1]: 6.7

COc1ccc2c(c1)CNc1cc(CC(=O)O)ccc1C2=O
Relative activity [1]: <0.1 | Relative activity [2]: <0.2

CN1Cc2ccccc2C(=O)c2ccc(CC(=O)O)cc21
Relative activity [1]: 7 | Relative activity [4]: <0.2

CCN1Cc2ccccc2C(=O)c2ccc(CC(=O)O)cc21
Relative activity [3]: <0.2 | Relative activity [1]: 2.3

CC(C(=O)O)c1ccc2c(c1)N(C)Cc1ccccc1C2=O (centres undefined)
Relative activity [5]: 1 | Relative activity [1]: 11
